Here are results for 18 molecules from ChEMBL document CHEMBL1125468, “Extraordinarily potent antimalarial compounds: new, structurally simple, easily synthesized, tricyclic 1,2,4-trioxanes” (J Med Chem, 1992).

Values after ≈ are worked out from the molar mass of the structure shown.

In experiment [1] the test system is Plasmodium falciparum. Put plainly: Inhibition of Plasmodium falciparum D6 (Sierra Leone) by [3H]hypoxanthine uptake. The format is functional, organism-based.
Experiment [2] has as its system Plasmodium falciparum. Nature of the experiment: Parasite viability index for Plasmodium falciparum Indochina W2 by [3H]hypoxanthine uptake. Format: functional, organism-based.
The nature of experiment [3]: Potency to inhibit Indochina(W-2) clone relative to artemisinin. The format is functional. The method in brief:
(§1)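 Ratio of artemisinin IC50 to test-compound IC50, both measured in the same [3H]hypoxanthine microdilution assay against the named clone. Parasites were at 0.5% parasitemia and 1% hematocrit, exposed for 24 h at 37 °C under low oxygen, then labelled for 18–20 h. IC50s came from a four-parameter logistic fit of duplicate wells.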

Experiment [4] is described as follows: Potency to inhibit African Sierra Leone(D-6) clone relative to artemisinin. The format is functional. The method in brief:
as §1

What is called IC50 is the point on the concentration scale where inhibition reaches its midpoint. Higher therefore signals a need for much substance. Turning to `CCN(CC)C(=O)OCC[C@@H]1CCC[C@@H]2CC[C@]3(C)OO[C@]21[C@@H](OC)O3`, the IC50 with Plasmodium falciparum [1] was 1.7 ng/mL (≈ 4.58 nM); with Plasmodium falciparum [2], under 0.4 ng/mL. Also, the figures for the Relative potency in experiment [3] and in experiment [4] were over 3.5 and 2.3, respectively.

On to `C=CCOCC[C@@H]1CCC[C@@H]2CC[C@]3(C)OO[C@]21[C@@H](OC)O3`, for which the figures for the IC50 in the experiment on Plasmodium falciparum [1] and with Plasmodium falciparum [2] were 5.5 ng/mL (≈ 17.6 nM) and 0.6 ng/mL (≈ 1.92 nM), respectively. In addition, the Relative potency stood at 2.3 in experiment [3] and 0.7 in experiment [4].

For the molecule `C[C@@H]1CC[C@H]2[C@@H](C)C(=O)O[C@@H]3O[C@@]4(C)CC[C@@H]1[C@]32OO4` [ARTEMISININ], the results for the IC50 in the experiment with Plasmodium falciparum [1] and in the experiment with Plasmodium falciparum [2] were 3.9 ng/mL (≈ 13.8 nM) and 1.4 ng/mL (≈ 4.96 nM), respectively. Also, the Relative potency in experiment [3] and in experiment [4] was 1 each time.

With `CO[C@H]1O[C@]2(C)CC[C@H]3CCC[C@@H](CCOS(=O)(=O)c4cccc5c(N(C)C)cccc45)[C@]31OO2`, the IC50 with Plasmodium falciparum [1] stood at 16.3 ng/mL (≈ 32.2 nM); with Plasmodium falciparum [2] it was 1.2 ng/mL (≈ 2.37 nM). The Relative potency was determined as 1.2 in experiment [3] and 0.2 in experiment [4].

Regarding `CO[C@H]1O[C@]2(C)CC[C@H]3CCC[C@@H](CCOC(=O)CNC(=O)OC(C)(C)C)[C@]31OO2`, the IC50 with Plasmodium falciparum [1] worked out at 3.5 ng/mL (≈ 8.15 nM); with Plasmodium falciparum [2], 2.5 ng/mL (≈ 5.82 nM). The Relative potency in experiment [3] was determined as 0.6; in experiment [4], 1.1.

With `CO[C@H]1O[C@]2(C)CC[C@H]3CCC[C@@H](CCOC(=O)c4ccccc4)[C@]31OO2`, the IC50 worked out at 29.5 ng/mL (≈ 78.4 nM) with Plasmodium falciparum [1] and 8.2 ng/mL (≈ 21.8 nM) with Plasmodium falciparum [2]. Besides, the Relative potency in experiment [3] amounted to 0.2; in experiment [4], 0.1.

On to `CO[C@H]1O[C@]2(C)CC[C@H]3CCC[C@@H](CCOCc4ccccc4)[C@]31OO2`, for which the half-inhibitory concentration (IC50) was 5.4 ng/mL (≈ 14.9 nM) in the experiment on Plasmodium falciparum [1] and 0.4 ng/mL (≈ 1.1 nM) with Plasmodium falciparum [2]. Further, the Relative potency in experiment [3] was 3.5; in experiment [4], 0.7.

As for `COC(=O)c1ccc(C(=O)OCC[C@@H]2CCC[C@@H]3CC[C@]4(C)OO[C@]32[C@@H](OC)O4)cc1`, the IC50 in the experiment with Plasmodium falciparum [1] is over 1.2 ng/mL; with Plasmodium falciparum [2], under 1.2 ng/mL. For the same molecule, the Relative potency in experiment [3] is over 1.2; in experiment [4], over 3.3.

As for `CCOP(=O)(OCC)OCC[C@@H]1CCC[C@@H]2CC[C@]3(C)OO[C@]21[C@@H](OC)O3`, the IC50 in the experiment on Plasmodium falciparum [1] is 1.1 ng/mL (≈ 2.69 nM); in the experiment on Plasmodium falciparum [2], under 0.9 ng/mL. Also, the Relative potency is over 1.6 in experiment [3] and 3.5 in experiment [4].

As to `CO[C@H]1O[C@]2(C)CC[C@H]3CCC[C@@H](CCOC(=O)N(c4ccccc4)c4ccccc4)[C@]31OO2`, the IC50 in the experiment on Plasmodium falciparum [1] was 0.9 ng/mL (≈ 1.92 nM); in the experiment on Plasmodium falciparum [2] it was under 0.2 ng/mL. In addition, the figures for the Relative potency in experiment [3] and in experiment [4] were over 7 and 4.3, respectively.

`COCC[C@@H]1CCC[C@@H]2CC[C@]3(C)OO[C@]21[C@@H](OC)O3`: the IC50 in the experiment with Plasmodium falciparum [1] is 10.7 ng/mL (≈ 37.4 nM); in the experiment with Plasmodium falciparum [2], 3.7 ng/mL (≈ 12.9 nM). For the same molecule, the Relative potency in experiment [3] and in experiment [4] was 0.4 in each case.

Regarding `CO[C@H]1O[C@]2(C)CC[C@H]3CCC[C@@H](CCOCc4c(C)noc4C)[C@]31OO2`, the IC50 in the experiment with Plasmodium falciparum [1] amounted to 7.6 ng/mL (≈ 19.9 nM); with Plasmodium falciparum [2], 0.5 ng/mL (≈ 1.31 nM). The Relative potency in experiment [3] was determined as 2.8; in experiment [4] it was 0.5.

On to `CO[C@H]1O[C@]2(C)CC[C@H]3CCC[C@@H](CCOS(=O)(=O)c4ccc(C)cc4)[C@]31OO2`, for which the results for the IC50 in the experiment with Plasmodium falciparum [1] and in the experiment on Plasmodium falciparum [2] were 5.6 ng/mL (≈ 13.1 nM) and 1.9 ng/mL (≈ 4.45 nM), respectively. Besides, the Relative potency in experiment [3] and in experiment [4] was 0.7 in each case.

With `CO[C@H]1O[C@]2(C)CC[C@H]3CCC[C@@H](CCOC(=O)N(C)C)[C@]31OO2`, the results for the IC50 in the experiment on Plasmodium falciparum [1] and in the experiment with Plasmodium falciparum [2] were 2.9 ng/mL (≈ 8.44 nM) and 0.8 ng/mL (≈ 2.33 nM), respectively. The Relative potency in experiment [3] was determined as 1.8; in experiment [4] it was 1.3.

As to `CO[C@H]1O[C@]2(C)CC[C@H]3CCC[C@@H](CCOC(=O)c4ccc(C(=O)O)cc4)[C@]31OO2`, the half-inhibitory concentration (IC50) in the experiment on Plasmodium falciparum [1] was found to be 63.3 ng/mL (≈ 151 nM); with Plasmodium falciparum [2] it was 15.7 ng/mL (≈ 37.3 nM). The Relative potency in experiment [3] and in experiment [4] was 0.1 in each case.

Turning to `COC(=O)c1ccccc1S(=O)(=O)OCC[C@@H]1CCC[C@@H]2CC[C@]3(C)OO[C@]21[C@@H](OC)O3`, the IC50 with Plasmodium falciparum [1] is 11.3 ng/mL (≈ 24 nM); in the experiment with Plasmodium falciparum [2], 13.2 ng/mL (≈ 28.1 nM). The Relative potency in experiment [3] came out at 0.1; in experiment [4], 0.3.

With `CCN(CC)C(=O)c1ccc(C(=O)OCC[C@@H]2CCC[C@@H]3CC[C@]4(C)OO[C@]32[C@@H](OC)O4)cc1`, the IC50 in the experiment with Plasmodium falciparum [1] and in the experiment with Plasmodium falciparum [2] was under 1.4 ng/mL throughout. The Relative potency in experiment [3] was over 1; in experiment [4], over 2.8.

With `CO[C@H]1O[C@]2(C)CC[C@H]3CCC[C@@H](CCOC(=O)c4ccc(C(=O)OCCN(C)C)cc4)[C@]31OO2`, the IC50 was 12.6 ng/mL (≈ 25.6 nM) in the experiment on Plasmodium falciparum [1] and 3.3 ng/mL (≈ 6.71 nM) with Plasmodium falciparum [2]. Moreover, the Relative potency came to 0.4 in experiment [3] and 0.3 in experiment [4].
